Test results taken from ChEMBL document CHEMBL1122515, “Structure-activity relationship of the ficin hydrolysis of phenyl hippurates. Comparison with papain, actinidin, and bromelain” (J Med Chem, 1984).

Assays:
[1] = Michaelis constant (Km), determined by Ficin hydrolysis at pH 6, 25 degrees Centigrade; type: ADME; settings: buffer
In short: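 Ficin stock suspension diluted in 0.03 M NaCl-0.01 M EDTA buffer pH 6, activated ~2 h by saturation with 4-thiocresol, then diluted again in the same buffer. Ester hydrolysis followed spectrophotometrically at 25 °C, pH 6, in 3.3% acetonitrile-buffer. Initial rates taken at ≥8 substrate concentrations per ester. Km from least-squares fit of a Lineweaver-Burk plot.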

[2] = The compound was tested and spectral absorbance change (Δε) was evaluated
[3] = The compound was tested for optimum wavelength (λmax)
[4] = The compound was tested and optimum wavelength (λmax) was evaluated

| SMILES | Log 1/Km [1] | also measured |
| --- | --- | --- |
| Cc1cc(C)cc(OC(=O)CNC(=O)c2ccccc2)c1 | 4.54 | – |
| O=C(CNC(=O)c1ccccc1)Oc1cccc(C(F)(F)F)c1 | 4.85 | – |
| O=C(CNC(=O)c1ccccc1)Oc1cccc(Cl)c1 | 4.43 | – |
| O=C(CNC(=O)c1ccccc1)Oc1ccc(Br)cc1 | 4.13 | Δε [2]: 1090 M⁻¹ cm⁻¹; λmax [3]: 280 nm |
| CCc1cc(C)cc(OC(=O)CNC(=O)c2ccccc2)c1 | 4.79 | – |
| O=C(CNC(=O)c1ccccc1)Oc1cccc([N+](=O)[O-])c1 | 4.36 | – |
| O=C(CNC(=O)c1ccccc1)Oc1ccc(Cl)cc1 | 3.91 | – |
| O=C(CNC(=O)c1ccccc1)Oc1ccc(F)cc1 | 3.53 | – |
| Cc1cccc(OC(=O)CNC(=O)c2ccccc2)c1 | 4.17 | – |
| O=C(CNC(=O)c1ccccc1)Oc1cc(Cl)cc(Cl)c1 | 4.98 | – |
| CC(=O)c1ccc(OC(=O)CNC(=O)c2ccccc2)cc1 | 4.3 | – |
| O=C(CNC(=O)c1ccccc1)Oc1cccc(I)c1 | 4.64 | – |
| O=C(CNC(=O)c1ccccc1)Oc1cc([N+](=O)[O-])cc([N+](=O)[O-])c1 | 4.69 | – |
| COc1cccc(OC(=O)CNC(=O)c2ccccc2)c1 | 4.09 | Δε [2]: 886 M⁻¹ cm⁻¹; λmax [4]: 280 nm |
| COc1cc(OC)cc(OC(=O)CNC(=O)c2ccccc2)c1 | 4.52 | – |
| Nc1cccc(OC(=O)CNC(=O)c2ccccc2)c1 | 3.72 | – |
| CC(=O)Nc1cccc(OC(=O)CNC(=O)c2ccccc2)c1 | 3.74 | – |
| N#Cc1cccc(OC(=O)CNC(=O)c2ccccc2)c1 | 4.15 | – |
| Cc1ccc(OC(=O)CNC(=O)c2ccccc2)cc1 | 3.82 | – |
| CC(C)c1ccc(OC(=O)CNC(=O)c2ccccc2)cc1 | 4.33 | Δε [2]: 1300 M⁻¹ cm⁻¹; λmax [4]: 275 nm |
| O=C(CNC(=O)c1ccccc1)Oc1ccc([N+](=O)[O-])cc1 | 4.5 | – |
| NC(=O)c1ccc(OC(=O)CNC(=O)c2ccccc2)cc1 | 4.17 | – |
| O=C(CNC(=O)c1ccccc1)Oc1cccc(F)c1 | 3.81 | – |
| N#Cc1ccc(OC(=O)CNC(=O)c2ccccc2)cc1 | 4.27 | – |
| CC(C)(C)c1cccc(OC(=O)CNC(=O)c2ccccc2)c1 | 5.14 | – |
| CC(=O)c1cccc(OC(=O)CNC(=O)c2ccccc2)c1 | 4.11 | Δε [2]: 1860 M⁻¹ cm⁻¹; λmax [4]: 310 nm |
| NC(=O)c1cccc(OC(=O)CNC(=O)c2ccccc2)c1 | 3.99 | – |
| COc1ccc(OC(=O)CNC(=O)c2ccccc2)cc1 | 3.82 | – |
| O=C(CNC(=O)c1ccccc1)Oc1ccccc1 | 3.9 | – |
| O=C(CNC(=O)c1ccccc1)Oc1cccc(Br)c1 | 4.75 | – |
